The nature of data set [1]: Volume of distribution at steady state in dog at 0.4 mg/kg, iv. Format: ADME, organism-based, Canis lupus familiaris. More on the design: dose 0.4 mg/kg, route intravenous. The settings on record: in vivo, read-out: Vdss.
Another data set relates to A2780. The data set is described as follows: Inhibition of tumor growth in human A2780 cells xenografted clr:NU/NU-nuBR mouse assessed as change in tumor volume at 100 mg/kg, sc administered q4d x 3 dosing schedule. Background: A xenograft is tissue or cells of one species grown in another, often human tumour cells in immunodeficient mice.
A short description of data set [2]: Inhibition of human KSP in presence of 30% mouse serum. The method in brief: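 KSP ATPase assay as the primary one (0.25 nM KSP motor domain, microtubules, 1 mM ATP, pH 6.8, 3 h at RT, quinaldine red phosphate read-out), run with 30% mouse serum dialysed against reaction buffer (12-14 kDa cutoff). Mean of at least 3 experiments unless noted.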
Data set [3] in a line: Half life in rhesus monkey at 0.4 mg/kg, iv. Format: ADME, organism-based, Macaca mulatta. More on the design: dose 0.4 mg/kg, route intravenous. The settings on record: in vivo.
Data set [4] in a line: Volume of distribution at steady state in rhesus monkey at 0.4 mg/kg, iv. To be noted: in vivo, read-out: Vdss. The arrangement: dose 0.4 mg/kg, route intravenous. Format: ADME, organism-based, Macaca mulatta.
Data set [5] can be described thus: Aqueous solubility at pH 4.3. The format is physicochemical. To be noted: aqueous solution.

Activity calls are given as the source filed them.

By IC50 is commonly meant the point on the concentration scale where inhibition reaches its midpoint. One may read the half-life as the time needed for the level to fall by half in the phase considered. For orientation: solubility means how much of the substance goes into solution per volume.

In the case of `CN1CC[C@H](N(C)C(=O)N2CC(c3cc(F)ccc3F)=C[C@@]2(CO)c2ccccc2)[C@H](F)C1`, the Vd in data set [1] amounted to 1.6 L/kg; in data set [4], 2.3 L/kg. Besides, the result in the data set with A2780 was Active. The IC50 in data set [2] is 29.1 nM. In addition, the half-life in data set [3] was 60 min. The solubility in data set [5] was above 50 mg/mL.

Values taken from ChEMBL document CHEMBL1155077, “Kinesin spindle protein (KSP) inhibitors. 9. Discovery of (2S)-4-(2,5-difluorophenyl)-n-[(3R,4S)-3-fluoro-1-methylpiperidin-4-yl]-2-(hydroxymethyl)-N-methyl-2-phenyl-2,5-dihydro-1H-pyrrole-1-carboxamide (MK-0731) for the treatment of taxane-refractory cancer” (J Med Chem, 2008).
